# Data published in ChEMBL document CHEMBL1148955, “Chemical constituents from the Colombian medicinal plant Maytenus laevis” (2004).
# The source made the active and inactive calls. The rule behind the calls is not given here.
# How the values were obtained:
# PBMC [1] = assay: Induction of IL6 production in human PBMC at 1 ug/ml after 48 hrs by ELISA; type: functional
# Summary of the method: (§1)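 PBMCs were isolated from heparinized venous blood by Ficoll-Hypaque density gradient centrifugation. Cells were cultured at 1 × 10^6/mL in RPMI 1640 with 10% fetal calf serum, with or without compound at 1 or 10 µg/mL, for 48 h at 37 °C. Cytokines in the culture supernatants were measured by commercial ELISA kits.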
# PBMC [2] = assay: Induction of IL12 production in human PBMC at 1 ug/ml after 48 hrs by ELISA; type: functional; summary of the method: as §1
# PBMC [3] = assay: Induction of IL12 production in human PBMC at 10 ug/ml after 48 hrs by ELISA; type: functional; summary of the method: as §1
# PBMC [4] = assay: Induction of TNFalpha production in human PBMC at 1 ug/ml after 48 hrs by ELISA; type: functional; summary of the method: as §1
# PBMC [5] = assay: Induction of IL10 production in human PBMC at 1 ug/ml after 48 hrs by ELISA; type: functional, cell-based; summary of the method: as §1
# PBMC [6] = assay: Induction of TNFalpha production in human PBMC at 10 ug/ml after 48 hrs by ELISA; type: functional; summary of the method: as §1
# PBMC [7] = assay: Induction of IL10 production in human PBMC at 10 ug/ml after 48 hrs by ELISA; type: functional, cell-based; summary of the method: as §1
# PBMC [8] = assay: Induction of IL6 production in human PBMC at 10 ug/ml after 48 hrs by ELISA; type: functional; summary of the method: as §1
# PBMC [9] = assay: Induction of IFN-gamma production in human PBMC at 1 ug/ml after 48 hrs by ELISA; type: functional, cell-based; summary of the method: as §1
# PBMC [10] = assay: Induction of IFN-gamma production in human PBMC at 10 ug/ml after 48 hrs by ELISA; type: functional, cell-based; summary of the method: as §1
# PBMC [11] = assay: Induction of IL4 production in human PBMC at 10 ug/ml after 48 hrs by ELISA; type: functional, cell-based; summary of the method: as §1
# PBMC [12] = assay: Induction of IL4 production in human PBMC at 1 ug/ml after 48 hrs by ELISA; type: functional, cell-based; summary of the method: as §1
Structure (SMILES),Activity (PBMC [1]) [pg/mL],Activity (PBMC [2]) [pg/mL],Activity (PBMC [3]) [pg/mL],Activity (PBMC [4]) [pg/mL],Activity (PBMC [5]),Activity (PBMC [6]) [pg/mL],Activity (PBMC [7]),Activity (PBMC [8]) [pg/mL],Activity (PBMC [9]),Activity (PBMC [10]),Activity (PBMC [11]),Activity (PBMC [12])
CC1(C)C(=O)CC[C@]2(C)[C@H]3CC=C4[C@@H]5C[C@]6(C)C[C@@H](OC6=O)[C@]5(C)CC[C@@]4(C)[C@]3(C)CC[C@@H]12 [WILFORLIDE B],1477.6,<7.8,<7.8,<7.8,inactive,<7.8,inactive,451.1,inactive,inactive,inactive,inactive
CC1(C)[C@@H](O)CC[C@]2(C)[C@H]3CC=C4[C@H]5C[C@](C)(C(=O)O)C[C@@H](O)[C@]5(C)CC[C@@]4(C)[C@]3(C)CC[C@@H]12,57.5,<7.8,<7.8,<7.8,inactive,<7.8,inactive,297.6,inactive,inactive,inactive,inactive
C[C@H]1[C@H](C)CC[C@]2(CO)CC[C@]3(C)C(=CC[C@@H]4[C@@]5(C)CC[C@H](OC(=O)/C=C/c6ccc(O)c(O)c6)C(C)(C)[C@@H]5CC[C@]43C)[C@H]12,28.5,<7.8,<7.8,<7.8,inactive,27.9,inactive,607.1,inactive,inactive,inactive,inactive
CC(=O)O[C@@H]1[C@@H]2[C@@H](OC(C)=O)[C@@]34O[C@@]2(C)COC(=O)c2cccnc2C(C)C(C)C(=O)O[C@@H]([C@H](O)[C@H](OC(C)=O)[C@@]3(COC(=O)c2ccccc2)[C@@H]1OC(C)=O)[C@]4(C)O (some centres undefined),136.1,<7.8,<7.8,<7.8,inactive,<7.8,inactive,110.1,inactive,inactive,inactive,inactive
CC(=O)OC[C@]12[C@H](OC(C)=O)[C@H](OC(C)=O)[C@@H]3[C@@H](OC(C)=O)[C@@]14O[C@@]3(C)COC(=O)c1cccnc1C(C)C(C)C(=O)O[C@@H]([C@H](OC(C)=O)[C@@H]2OC(=O)c1ccccc1)[C@]4(C)O (some centres undefined) [MAYTEINE],1245.2,14.3,14.7,22,inactive,24.6,inactive,1576.2,inactive,inactive,inactive,inactive
CC1(C)[C@@H](O)CC[C@]2(C)[C@H]3CC=C4[C@@H]5C[C@@]6(C)C[C@H](OC6=O)[C@]5(C)CC[C@@]4(C)[C@]3(C)CC[C@@H]12 [3-EPIABRUSLACTONE A],<7.8,<7.8,<7.8,<7.8,inactive,<7.8,inactive,308.4,inactive,inactive,inactive,inactive
CC1(C)[C@H](O)CC[C@]2(C)[C@H]3CC=C4[C@@H]5C[C@](C)(C(=O)O)C[C@@H](O)[C@]5(C)CC[C@@]4(C)[C@]3(C)CC[C@@H]12,32.2,<7.8,<7.8,<7.8,inactive,<7.8,inactive,16.2,inactive,inactive,inactive,inactive
COc1c(O)cc(-c2oc3cc(O)cc(O)c3c(=O)c2O)cc1O [MEARNSETIN],783.6,14.3,<7.8,31.3,inactive,<7.8,inactive,203.4,inactive,inactive,inactive,inactive
CC(=O)OC[C@]12[C@H](OC(=O)c3ccccc3)[C@H](OC(C)=O)[C@@H]3[C@@H](OC(C)=O)[C@@]14O[C@@]3(C)COC(=O)c1cccnc1C(C)C(C)C(=O)O[C@@H]([C@H](OC(C)=O)[C@@H]2OC(=O)c1ccccc1)[C@]4(C)O (some centres undefined) [EBENIFOLINE E III],<7.8,<7.8,<7.8,<7.8,inactive,<7.8,inactive,<7.8,inactive,inactive,inactive,inactive
C[C@@H]1[C@@]23CC[C@H]4[C@@](C)(CC[C@@]5(C)[C@@H]6C[C@](C)(C(=O)O)CC[C@]6(C)CC[C@]45C)[C@@H]2CC[C@@]1(O)OC3 [SALASPERMIC ACID],857.3,21.6,<7.8,54.5,inactive,<7.8,inactive,109.6,inactive,inactive,inactive,inactive
CC(C)c1cc2c(cc1O)[C@@]1(C)CCC[C@](C)(C(=O)O)[C@@H]1CC2 [LAMBERTIC ACID],59.8,<7.8,<7.8,<7.8,inactive,<7.8,inactive,1454.4,inactive,inactive,inactive,inactive
COc1c(O)cc([C@H]2Oc3c(c(O)cc(O)c3[C@H]3c4c(O)cc(O)cc4O[C@H](c4ccc(O)cc4)[C@@H]3O)C[C@H]2O)cc1O [OURATEAPROANTHOCYANIDIN A],28.1,<7.8,<7.8,<7.8,inactive,<7.8,inactive,174.4,inactive,inactive,inactive,inactive
COc1ccc(C(=O)O[C@@H]2C[C@](C)(O)[C@H]3[C@H](O[C@@H]4O[C@H](CO)[C@@H](O)[C@H](O)[C@H]4O)OC=C[C@H]32)cc1OC,849.5,27.2,<7.8,12.6,inactive,<7.8,inactive,38.1,inactive,inactive,inactive,inactive
CC1(C)[C@H](O)CC[C@]2(C)[C@H]3CC=C4[C@@H]5C[C@@]6(C)C[C@H](OC6=O)[C@]5(C)CC[C@@]4(C)[C@]3(C)CC[C@@H]12 [ABRUSLACTONE A],22.5,<7.8,28.3,<7.8,inactive,22.7,inactive,777.2,inactive,inactive,inactive,inactive
CC1(C)[C@@H](O)CC[C@]2(C)[C@H]3CC=C4[C@@H]5C[C@](C)(C(=O)O)C[C@H](O)[C@]5(C)CC[C@@]4(C)[C@]3(C)CC[C@@H]12 [MAYTENFOLIC ACID],380,<7.8,<7.8,<7.8,,<7.8,,76.1,,,,
